Tested on: not listed separately
Assay: Selectivity ratio of IC50 for antiproliferative activity against wild type human NCI-H1299 cells to IC50 for antiproliferative activity against human NCI-H1299 cells expressing AKR1C3
Type: functional
Details: time 4 hrs
Procedure, shortened: (§1)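 Ratio of mean IC50 in non-transfected wild-type cells to mean IC50 in the AKR1C3- or NfsA_Ec-transfected line. IC50 is from a 4 h prodrug exposure and 5 days' regrowth.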

**Q.** For CCN1CCN(C(=O)c2cc(N(CCBr)CCBr)c(S(C)(=O)=O)cc2[N+](=O)[O-])CC1, which “Ratio IC50” value is on record?
**A.** 1

Tested on: NCI-H1299
Assay: Antiproliferative activity against human NCI-H1299 cells expressing NfsA of Escherichia coli assessed as cell growth inhibition measured after 4 hrs
Type: functional
Details: NCI-H1299, 4 h
Procedure, shortened: (§2)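 Monolayer antiproliferative assay using wild-type cells and isogenic lines transfected with AKR1C3 or E. coli NfsA. Cells exposed to prodrug for 4 h, then regrown for 5 days. IC50 is 50% growth inhibition versus untreated controls. Mean values reported, CV <20%.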

**Q.** With CCN1CCN(C(=O)c2cc(N(CCBr)CCBr)c(S(C)(=O)=O)cc2[N+](=O)[O-])CC1 as the compound, how does the IC50 read?
**A.** 175 nM

Tested on: SiHa
Assay: Antiproliferative activity against human SiHa cells assessed as inhibition of cell growth incubated for 4 hrs under anoxic condition and measured after 5 days regrowth under aerobic condition
Type: functional, cell-based
Details: not given
Procedure, shortened: (§3)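 Low-density monolayer antiproliferative assay. Cells exposed to prodrug for 4 h under aerobic or anoxic conditions, then regrown aerobically for 5 days. IC50 is the concentration giving 50% growth inhibition versus untreated controls. Mean values reported, CV <20%.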

**Q.** With CCN1CCN(C(=O)c2cc(N(CCBr)CCBr)c(S(C)(=O)=O)cc2[N+](=O)[O-])CC1 as the compound, how does the IC50 read?
**A.** 10 µM

Tested on: HCT-116
Assay: Antiproliferative activity against human HCT-116 cells in three-dimensional cell culture multicellular layer expressing NfsA of Escherichia coli assessed as fold change in plating efficiency at 10 uM
Type: functional
Details: not given
Procedure, shortened: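 Mixed MCLs of wild-type HCT116 with 3% NfsA_Ec-expressing cells, against 100% wild-type MCLs, exposed to 10 μM prodrug. Clonogenic plating efficiency measured. Fold change is the plating-efficiency ratio between wild-type and transfected MCLs. ≥3 independent experiments.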

**Q.** With CCN1CCN(C(=O)c2cc(N(CCBr)CCBr)c(S(C)(=O)=O)cc2[N+](=O)[O-])CC1 as the compound, how does the “fold change (FC)” value read?
**A.** 825

Tested on: HCT-116
Assay: Antiproliferative activity against wild type human HCT-116 cells assessed as cell growth inhibition measured after 4 hrs
Type: functional, cell-based
Details: HCT-116, 4 h
Procedure, shortened: as §2

**Q.** Which IC50 does the source give for CCN1CCN(C(=O)c2cc(N(CCBr)CCBr)c(S(C)(=O)=O)cc2[N+](=O)[O-])CC1 here?
**A.** 77 µM

Tested on: not listed separately
Assay: Toxicity in NIH-III nude mouse xenografted with human HCT-116 cells expressing NfsA of Escherichia coli assessed as body weight loss at 1000 micromol/kg, ip BID
Type: organism-based
Details: in vivo, at 1000 µmol/kg

**Q.** Which Activity does the source give for CCN1CCN(C(=O)c2cc(N(CCBr)CCBr)c(S(C)(=O)=O)cc2[N+](=O)[O-])CC1 here?
**A.** < 10%

Tested on: NCI-H1299
Assay: Antiproliferative activity against wild type human NCI-H1299 cells assessed as cell growth inhibition measured after 4 hrs
Type: functional, cell-based
Details: NCI-H1299, 4 h
Procedure, shortened: as §2

**Q.** Which IC50 does the source give for CCN1CCN(C(=O)c2cc(N(CCBr)CCBr)c(S(C)(=O)=O)cc2[N+](=O)[O-])CC1 here?
**A.** 71 µM

Tested on: not listed separately
Assay: Selectivity ratio of IC50 for antiproliferative activity against wild type human HCT-116 cells to IC50 for antiproliferative activity against human HCT-116 cells expressing NfsA of Escherichia coli
Type: functional
Details: time 4 hrs
Procedure, shortened: as §1

**Q.** Which “Ratio IC50” value does the source give for CCN1CCN(C(=O)c2cc(N(CCBr)CCBr)c(S(C)(=O)=O)cc2[N+](=O)[O-])CC1 here?
**A.** 740

Tested on: not listed separately
Assay: (§4) Selectivity ratio of IC50 for antiproliferative activity against human SiHa cells assessed as inhibition of cell growth under aerobic condition to IC50 for antiproliferative activity against human SiHa cells assessed as inhibition of cell growth under anoxic condition
Type: functional
Details: not given
Procedure, shortened: (§5)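 Hypoxic cytotoxicity ratio is aerobic IC50 divided by anoxic IC50. Each IC50 comes from a 4 h drug exposure under aerobic or anoxic conditions, followed by 5 days' aerobic regrowth, relative to untreated controls.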

**Q.** With CCN1CCN(C(=O)c2cc(N(CCBr)CCBr)c(S(C)(=O)=O)cc2[N+](=O)[O-])CC1 as the compound, how does the “Ratio IC50” value read?
**A.** 16

Tested on: HCT-116
Assay: Antiproliferative activity against human HCT-116 cells in three-dimensional cell culture multicellular layers assessed as log cell killing under anoxic condition at 100 uM
Type: functional
Details: not given
Procedure, shortened: (§6)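 HCT116 three-dimensional multicellular layers exposed to 100 μM prodrug under aerobic or anoxic conditions. Clonogenic survivors per MCL counted. Log cell kill = log CS(control) − log CS(treated). Mean of ≥3 independent experiments.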

**Q.** For CCN1CCN(C(=O)c2cc(N(CCBr)CCBr)c(S(C)(=O)=O)cc2[N+](=O)[O-])CC1, which LCK is on record?
**A.** 0.016

Tested on: HCT-116
Assay: Antiproliferative activity against human HCT-116 cells in three-dimensional cell culture multicellular layers assessed as log cell killing under aerobic condition at 100 uM
Type: functional
Details: not given
Procedure, shortened: as §6

**Q.** For CCN1CCN(C(=O)c2cc(N(CCBr)CCBr)c(S(C)(=O)=O)cc2[N+](=O)[O-])CC1, which LCK is on record?
**A.** 2.3

Tested on: HCT-116
Assay: Antiproliferative activity against human HCT-116 cells assessed as inhibition of cell growth incubated for 4 hrs under aerobic condition and measured after 5 days regrowth under aerobic condition
Type: functional, cell-based
Details: not given
Procedure, shortened: as §3

**Q.** With CCN1CCN(C(=O)c2cc(N(CCBr)CCBr)c(S(C)(=O)=O)cc2[N+](=O)[O-])CC1 as the compound, how does the IC50 read?
**A.** 145 µM

Tested on: not listed separately
Assay: Selectivity ratio of IC50 for antiproliferative activity against wild type human NCI-H1299 cells to IC50 for antiproliferative activity against human NCI-H1299 cells expressing NfsA of Escherichia coli
Type: functional
Details: time 4 hrs
Procedure, shortened: as §1

**Q.** For CCN1CCN(C(=O)c2cc(N(CCBr)CCBr)c(S(C)(=O)=O)cc2[N+](=O)[O-])CC1, which “Ratio IC50” value is on record?
**A.** 406

Tested on: not listed separately
Assay: as §4, with “HCT-116” for “SiHa”, “cells overexpressing cytochrome P450 oxidoreductase” for “cells”
Type: functional
Details: not given
Procedure, shortened: as §5

**Q.** With CCN1CCN(C(=O)c2cc(N(CCBr)CCBr)c(S(C)(=O)=O)cc2[N+](=O)[O-])CC1 as the compound, how does the “Ratio IC50” value read?
**A.** 82

Tested on: not listed separately
Assay: Octanol/water partition coefficient, log D of the compound at pH 7.4
Type: physicochemical
Details: not given
Procedure, shortened: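 Octanol–water partition coefficient by shake-flask method at pH 7.4.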

**Q.** With CCN1CCN(C(=O)c2cc(N(CCBr)CCBr)c(S(C)(=O)=O)cc2[N+](=O)[O-])CC1 as the compound, how does the logD read?
**A.** 1.7

Tested on: NCI-H1299
Assay: Antiproliferative activity against human NCI-H1299 cells expressing AKR1C3 assessed as cell growth inhibition measured after 4 hrs
Type: functional, cell-based
Details: NCI-H1299, 4 h
Procedure, shortened: as §2

**Q.** With CCN1CCN(C(=O)c2cc(N(CCBr)CCBr)c(S(C)(=O)=O)cc2[N+](=O)[O-])CC1 as the compound, how does the IC50 read?
**A.** 71 µM

Tested on: not listed separately
Assay: Toxicity in NIH-III nude mouse xenografted with human HCT-116 cells expressing NfsA of Escherichia coli assessed as body weight loss at 1000 micromol/kg, ip BID measured on day 6
Type: organism-based
Details: in vivo, 144 h, at 1000 µmol/kg, time 6 day

**Q.** For CCN1CCN(C(=O)c2cc(N(CCBr)CCBr)c(S(C)(=O)=O)cc2[N+](=O)[O-])CC1, which Activity is on record?
**A.** <= 7%

Tested on: HCT-116
Assay: Antiproliferative activity against human HCT-116 cells expressing AKR1C3 assessed as cell growth inhibition measured after 4 hrs
Type: functional, cell-based
Details: HCT-116, 4 h
Procedure, shortened: as §2

**Q.** Which IC50 does the source give for CCN1CCN(C(=O)c2cc(N(CCBr)CCBr)c(S(C)(=O)=O)cc2[N+](=O)[O-])CC1 here?
**A.** 49 µM

Tested on: not listed separately
Assay: Selectivity ratio of IC50 for antiproliferative activity against human HCT-116 cells assessed as inhibition of cell growth under aerobic condition to IC50 for antiproliferative activity against human HCT-116 cells assessed as inhibition of cell growth under anoxic condition
Type: functional
Details: not given
Procedure, shortened: as §5

**Q.** Which “Ratio IC50” value does the source give for CCN1CCN(C(=O)c2cc(N(CCBr)CCBr)c(S(C)(=O)=O)cc2[N+](=O)[O-])CC1 here?
**A.** 6.9

Tested on: HCT-116
Assay: Antiproliferative activity against human HCT-116 cells overexpressing cytochrome P450 oxidoreductase assessed as inhibition of cell growth incubated for 4 hrs under anoxic condition and measured after 5 days regrowth under aerobic condition
Type: functional, cell-based
Details: not given
Procedure, shortened: as §3

**Q.** For CCN1CCN(C(=O)c2cc(N(CCBr)CCBr)c(S(C)(=O)=O)cc2[N+](=O)[O-])CC1, which IC50 is on record?
**A.** 660 nM

Tested on: not listed separately
Assay: Selectivity ratio of IC50 for antiproliferative activity against wild type human HCT-116 cells to IC50 for antiproliferative activity against human HCT-116 cells expressing AKR1C3
Type: functional
Details: time 4 hrs
Procedure, shortened: as §1

**Q.** With CCN1CCN(C(=O)c2cc(N(CCBr)CCBr)c(S(C)(=O)=O)cc2[N+](=O)[O-])CC1 as the compound, how does the “Ratio IC50” value read?
**A.** 1.6

Tested on: SiHa
Assay: Antiproliferative activity against human SiHa cells assessed as inhibition of cell growth incubated for 4 hrs under aerobic condition and measured after 5 days regrowth under aerobic condition
Type: functional, cell-based
Details: not given
Procedure, shortened: as §3

**Q.** Which IC50 does the source give for CCN1CCN(C(=O)c2cc(N(CCBr)CCBr)c(S(C)(=O)=O)cc2[N+](=O)[O-])CC1 here?
**A.** 164 µM

Tested on: HCT-116
Assay: Antiproliferative activity against human HCT-116 cells in three-dimensional cell culture multicellular layer expressing AKR1C3 assessed as fold change in plating efficiency at 10 uM
Type: functional
Details: not given
Procedure, shortened: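 100% AKR1C3-expressing HCT116 MCLs, against wild-type HCT116 MCLs, exposed to 10 μM prodrug. Clonogenic plating efficiency measured. Fold change is the plating-efficiency ratio between wild-type and transfected MCLs. ≥3 independent experiments.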

**Q.** Which “fold change (FC)” value does the source give for CCN1CCN(C(=O)c2cc(N(CCBr)CCBr)c(S(C)(=O)=O)cc2[N+](=O)[O-])CC1 here?
**A.** 1.2

Tested on: HCT-116
Assay: Antiproliferative activity against human HCT-116 cells overexpressing cytochrome P450 oxidoreductase assessed as inhibition of cell growth incubated for 4 hrs under aerobic condition and measured after 5 days regrowth under aerobic condition
Type: functional, cell-based
Details: not given
Procedure, shortened: as §3

**Q.** With CCN1CCN(C(=O)c2cc(N(CCBr)CCBr)c(S(C)(=O)=O)cc2[N+](=O)[O-])CC1 as the compound, how does the IC50 read?
**A.** 54 µM

Tested on: not listed separately
Assay: Toxicity in NIH-III nude mouse xenografted with human HCT-116 cells expressing NfsA of Escherichia coli assessed as body weight loss at 1000 micromol/kg, ip BID measured on day 16
Type: organism-based
Details: in vivo, 384 h, dose 1000 µmol/kg, time 16 day

**Q.** For CCN1CCN(C(=O)c2cc(N(CCBr)CCBr)c(S(C)(=O)=O)cc2[N+](=O)[O-])CC1, which Activity is on record?
**A.** Non-Toxic

Tested on: not listed separately
Assay: Metabolic stability in mouse liver microsome assessed as half life in presence of NADPH by LC-MS/MS analysis
Type: ADME
Details: liver microsomes
Procedure, shortened: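 Male mouse hepatic microsomes incubated with prodrug for 30 min, with or without NADPH cofactor. Percentage of parent compound remaining tracked from triplicate incubations. Half-life estimated from this loss.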

**Q.** For CCN1CCN(C(=O)c2cc(N(CCBr)CCBr)c(S(C)(=O)=O)cc2[N+](=O)[O-])CC1, which half-life is on record?
**A.** 6.05 min

Tested on: HCT-116
Assay: Antiproliferative activity against human HCT-116 cells assessed as inhibition of cell growth incubated for 4 hrs under anoxic condition and measured after 5 days regrowth under aerobic condition
Type: functional, cell-based
Details: not given
Procedure, shortened: as §3

**Q.** For CCN1CCN(C(=O)c2cc(N(CCBr)CCBr)c(S(C)(=O)=O)cc2[N+](=O)[O-])CC1, which IC50 is on record?
**A.** 21 µM

Tested on: HCT-116
Assay: Antiproliferative activity against human HCT-116 cells expressing NfsA of Escherichia coli assessed as cell growth inhibition measured after 4 hrs
Type: functional
Details: HCT-116, 4 h
Procedure, shortened: as §2

**Q.** For CCN1CCN(C(=O)c2cc(N(CCBr)CCBr)c(S(C)(=O)=O)cc2[N+](=O)[O-])CC1, which IC50 is on record?
**A.** 104 nM
